Results taken from article PMC3475189 (Environmental science & technology, 2012).

Columns and labels:
[1] = Tissue levels of PCB 95 and OH-PCB metabolites by GC-ECD; format: in vivo, female C57Bl/6 mice; conditions: for levels in adipose and brain samples: detection limits 11 to 16 ng/g tissue; for concentration at 24 h: female, C57Bl/6, mouse, brain
[2] = cited from earlier work
[3] = General toxicity; format: in vivo, female C57Bl/6 mice; conditions: 0.1, 1 or 6 mg/kg b.w./day oral for 39 days, any dose level
In short: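 Seven-week-old female C57Bl/6 mice, housed singly on a 12 h reverse light cycle, were acclimated 7 days. They then took the test compound in peanut butter daily at 0.1, 1.0 or 6.0 mg/kg/day for 39 days, with the amount adjusted to daily body weight; vehicle controls received peanut butter only. Body weights were recorded daily and analysed by two-way repeated measures ANOVA.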

[4] = tested on: CYP2S1 mRNA; experiment: Hepatic CYP2S1 mRNA level by qPCR; format: in vivo, female C57Bl/6 mice; conditions: liver, all doses, 39 days oral
[5] = Enantiomeric fractions in tissues by enantioselective GC; format: in vivo, female C57Bl/6 mice
In short: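 Extracts of blood, brain, liver and adipose came from mice given 0.1, 1.0 or 6.0 mg/kg/day orally in peanut butter for 39 days and sacrificed 24 h after the last dose. Enantioselective GC-ECD used Chirasil Dex, BGB-172 or ChiralDex B-DM columns: 35 to 140 °C held 420 min, then 200 °C; injector and detector 250 °C; helium 3 mL/min. EF = A1/(A1+A2), E1 being the first-eluting atropisomer; mean ± SD.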

[6] = tested on: CYP3A11 mRNA; experiment: Hepatic CYP3A11 mRNA level by qPCR; format: in vivo, female C57Bl/6 mice; conditions: liver, high dose 6 mg/kg b.w./day, 39 days oral
[7] = tested on: CYP2B10 mRNA; experiment: Hepatic CYP2B10 mRNA level by qPCR; format: in vivo, female C57Bl/6 mice; conditions: liver, low dose 0.1 mg/kg b.w./day, 39 days oral
[8] = tested on: P450 mRNA (CYP1A2, CYP3A11, CYP2B10, CYP2S1); experiment: Brain P450 mRNA levels by qPCR; format: in vivo, female C57Bl/6 mice; conditions: 39 days oral
[9] = tested on: CYP1A2 mRNA; experiment: Hepatic CYP1A2 mRNA level by qPCR; format: in vivo, female C57Bl/6 mice; conditions: liver, 39 days oral

Oc1cc(Cl)c(-c2cc(Cl)ccc2Cl)c(Cl)c1Cl [4-95, 2,2′,3,5′,6-pentachlorobiphenyl-4-ol]
levels in adipose and brain samples [1]: below their respective detection limits
level in liver ([1]; liver, low dose treatment group): below the detection limit

COc1c(Cl)c(Cl)c(-c2cc(Cl)ccc2Cl)c(Cl)c1OC [4,5-95, 4,5-dimethoxy-2,2′,3,5′,6-pentachlorobiphenyl]
levels in adipose and brain samples [1]: below their respective detection limits

Oc1c(Cl)cc(-c2ccc(Cl)c(Cl)c2)c(Cl)c1Cl [4-107, 2,3,3′,4′,5-pentachlorobiphenyl-4-ol]
level in fetal brains ([2]; fetal brain after oral administration of 4-107 to pregnant Wistar rats): ~ 1 μg/g tissue
level in post-weanling rats ([2]; post-weanling rats): below detection

Clc1ccc(Cl)c(-c2c(Cl)ccc(Cl)c2Cl)c1 [PCB 95, 2,2′,3,5′,6-pentachlorobiphenyl]
effect on final body weight, growth rate or other signs of general toxicity [3]: no effect
hepatic CYP2S1 mRNA levels [4]: not affected
average EF value across treatment groups ([5]; adipose, EF = A1/(A1+A2)): ≈ 0.19
enriched atropisomer ([5]; blood, brain, liver and adipose, all three treatment groups): E2-PCB 95 was enriched
average EF across treatment groups ([5]; liver and blood, EF = A1/(A1+A2)): approximately 0.10
concentration at 24 h ([1]; oral, 6 mg/kg/day): 360 ng/g
concentration at 24 h ([1]; po): 37 to 360 ng/g
increase in adipose levels of PCB 95 ([1]; low to medium dose (10-fold increase in dose)): 10 fold
hepatic CYP3A11 levels compared to control [6]: no change
CYP2B10 mRNA levels compared to control [7]: no change
brain P450 mRNA levels [8]: not affected
CYP1A2 transcript levels relative to control ([9]; high dose 6 mg/kg b.w./day): not changed
induction of CYP1A2 mRNA compared to control ([9]; low dose 0.1 mg/kg b.w./day): 1.9 fold

COc1c(Cl)cc(Cl)c(-c2cc(Cl)ccc2Cl)c1Cl [3-103, 3 Methoxy 2,2′,4,5′,6-pentachlorobiphenyl]
levels in adipose and brain samples [1]: below their respective detection limits

Oc1cc(Cl)c(Cl)c(-c2cc(Cl)ccc2Cl)c1Cl [5-95, 2,2′,3,5′,6-pentachlorobiphenyl-5-ol]
enriched atropisomer ([5]; liver, high dose treatment group): E1-5-95 was enriched
enantiomeric enrichment ([5]; liver, medium dose treatment group): no consistent enantiomeric enrichment
levels in adipose and brain samples [1]: below their respective detection limits
